Experimental data reported in ChEMBL document CHEMBL2163264, “Identification and synthesis of substituted pyrrolo[2,3-d]pyrimidines as novel firefly luciferase inhibitors” (Bioorg Med Chem, 2012).
pIC50, pKi: −log10 of the molar value. Active and inactive are the calls of the source. No cut-off for these calls is given here.

Biological target: T1, Luciferin 4-monooxygenase (Photinus pyralis, UniProt P08659)
Assay: Mixed-type inhibition of Photinus pyralis luciferase using D-luciferin as substrate after 20 mins by Michaelis-Menten plot
Procedure, shortened: (§1)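 Photinus pyralis firefly luciferase (32 nM) in buffer A (1 M glycine-Tris, 10 mM EDTA, 100 mM MgSO4, pH 7.8) preincubated with inhibitor or buffer 20 min in the dark at room temperature. D-luciferin varied 3.125–200 µM with ATP fixed at 250 µM. Luminescence read. Apparent Km and Vmax from nonlinear Michaelis–Menten fit. Three independent assays in triplicate.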

T1 sequence (P08659 whole entry): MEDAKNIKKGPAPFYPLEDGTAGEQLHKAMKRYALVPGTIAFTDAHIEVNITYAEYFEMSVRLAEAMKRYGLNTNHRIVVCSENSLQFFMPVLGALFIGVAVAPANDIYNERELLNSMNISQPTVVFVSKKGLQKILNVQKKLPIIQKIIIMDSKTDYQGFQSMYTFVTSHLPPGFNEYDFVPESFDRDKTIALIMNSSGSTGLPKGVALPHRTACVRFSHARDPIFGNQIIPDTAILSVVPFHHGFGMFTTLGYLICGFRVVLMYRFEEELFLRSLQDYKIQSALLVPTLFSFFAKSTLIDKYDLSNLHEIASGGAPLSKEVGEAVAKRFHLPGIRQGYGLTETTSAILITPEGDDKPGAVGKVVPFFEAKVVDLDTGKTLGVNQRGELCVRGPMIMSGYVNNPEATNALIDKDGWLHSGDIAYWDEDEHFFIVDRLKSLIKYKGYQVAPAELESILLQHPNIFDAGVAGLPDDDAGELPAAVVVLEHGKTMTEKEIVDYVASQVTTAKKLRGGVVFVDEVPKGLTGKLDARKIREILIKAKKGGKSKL

Row | SMILES | pKi
1 | CC(C)n1ccc2c(Oc3ccc(N)cc3)ncnc21 | 6.66

Biological target: T1, Luciferin 4-monooxygenase
Assay: Mixed-type inhibition of Photinus pyralis luciferase using D-luciferin as substrate after 20 mins by bioluminescence assay
Procedure, shortened: as §1

Row | SMILES | pIC50
2 | CC(C)(C)Cn1ccc2c(Oc3ccc(N)cc3)ncnc21 | 7.10
3 | CC(C)n1ccc2c(Oc3ccccc3N)ncnc21 | 5.14
4 | CC(C)CCn1ccc2c(Oc3ccc(N)cc3)ncnc21 | 5.19
5 | CC(C)n1ccc2c(Oc3cccc(N)c3)ncnc21 | 4.83
6 | C=C(C)Cn1ccc2c(Oc3ccc(NC)cc3)ncnc21 | 7.22
7 | CC(C)Cn1ccc2c(Oc3ccc(N)cc3)ncnc21 | 6.51
8 | CC(C)=CCn1ccc2c(Oc3ccc(N)cc3)ncnc21 | 5.12
9 | C=C(C)Cn1ccc2c(Oc3ccc(N)cc3)ncnc21 | 6.92
10 | CC(C)n1ccc2c(Oc3ccc(N)cc3)ncnc21 | 6.44
11 | CNc1ccc(Oc2ncnc3c2ccn3C(C)C)cc1 | 6.89
12 | C=CCn1ccc2c(Oc3ccc(N)cc3)ncnc21 | 5.65
13 | C=C=Cn1ccc2c(Oc3ccc(N)cc3)ncnc21 | 5.03
14 | C=C(C)Cn1ccc2c(Oc3ccc(N(C)C)cc3)ncnc21 | 7.05
15 | Nc1ccc(Oc2ncnc3c2ccn3C2CCCC2)cc1 | 6.54
16 | CN(C)c1ccc(Oc2ncnc3c2ccn3CC(C)(C)C)cc1 | 6.92
17 | CCn1ccc2c(Oc3ccc(N)cc3)ncnc21 | 5.45
18 | CNc1ccc(Oc2ncnc3c2ccn3CC(C)(C)C)cc1 | 7.15
19 | CC(C)n1ccc2c(Oc3ccc(N)cc3)nc(N)nc21 | 4.97
20 | CC(C)n1ccc2c(Oc3ccc(N(C)C)cc3)ncnc21 | 6.74

Biological target: Luciferin 4-monooxygenase (Photinus pyralis) (UniProt P08659)
Assay: Mixed-type inhibition of Photinus pyralis luciferase using D-luciferin as substrate at 10 uM after 20 mins by bioluminescence assay

Chain of Luciferin 4-monooxygenase (Photinus pyralis) (P08659 whole entry): as above

Row | SMILES | inhibition [%]
21 | COc1ccc(Cn2ccc3c(Oc4ccc(N)cc4)ncnc32)cc1 | 26
22 | CC(C)n1ccc2c(Oc3ccc(N)cc3)nc(S(C)(=O)=O)nc21 | 9
23 | Nc1ccc(Oc2ncnc3c2ccn3Cc2ccc(C(F)(F)F)cc2)cc1 | 7
24 | NC(=O)Cn1ccc2c(Oc3ccc(N)cc3)ncnc21 | 21
25 | Nc1ccc(Oc2ncnc3c2ccn3Cc2ccccc2)cc1 | 46
26 | Cn1ccc2c(Oc3ccc(N)cc3)ncnc21 | 48
27 | CCOC(=O)Cn1ccc2c(Oc3ccc(N)cc3)ncnc21 | 33
28 | Nc1ccc(Oc2ncnc3[nH]ccc23)cc1 | 19
29 | CSc1nc(Oc2ccc(N)cc2)c2ccn(C(C)C)c2n1 | 31

Biological target: Luciferin 4-monooxygenase (Photinus pyralis) (UniProt P08659)
Assay: Uncompetitive inhibition of Photinus pyralis luciferase using 50 uM D-luciferin as substrate after 20 mins by Lineweaver-Burk plot in presence of 25 to 500 uM ATP
Procedure, shortened: (§2)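 ATP-dependence kinetics: 32 nM P. pyralis luciferase in pH 7.8 glycine-Tris/EDTA/MgSO4 buffer, preincubated 20 min with inhibitor in the dark at room temperature. ATP varied 25–500 µM with D-luciferin fixed at 50 µM, read by bioluminescence. Double-reciprocal plots were examined. Apparent Km and Vmax came from nonlinear Michaelis–Menten fitting. Three independent assays in triplicate.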

Row | SMILES | inhibition
30 | CC(C)n1ccc2c(Oc3ccc(N)cc3)ncnc21 | Active

Biological target: T1, Luciferin 4-monooxygenase
Assay: Uncompetitive inhibition of Photinus pyralis luciferase using 50 uM D-luciferin as substrate after 20 mins by nonlinear regression analysis in presence of 25 to 500 uM ATP
Procedure, shortened: as §2

Row | SMILES | pKi
31 | CC(C)n1ccc2c(Oc3ccc(N)cc3)ncnc21 | 6.47

Biological target: T1, Luciferin 4-monooxygenase
Assay: Competitive inhibition of Photinus pyralis luciferase using 3.125 to 200 uM D-luciferin as substrate after 20 mins by Michaelis-Menten plot in presence of 250 uM ATP
Procedure, shortened: as §1

Row | SMILES | pKi
32 | CC(C)n1ccc2c(Oc3ccc(N)cc3)ncnc21 | 5.84
